In ChEMBL document CHEMBL4513216, “Probing the Open Global Health Chemical Diversity Library for Multistage-Active Starting Points for Next-Generation Antimalarials” (ACS Infect Dis, 2020):

Assay: Toxicity liver stage against HepG2, at 10uM
Format: cell-based
Design: test concentration 10 uM, cell line HepG2-A16-CD81EGFP
Settings: human, HepG2-A16-CD81EGFP cells; read-out: INHIBITION
Method in brief: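 Uninfected HepG2-A16-CD81EGFP cells, 3 × 10^3 per well, 1536-well, plated on prespotted compound at 10 μM final, parasite-free screening media added to match infected plates; puromycin 10 μM positive, DMSO 0.5% negative; run in parallel with 48 h PbLuc assay at 37 °C, 5% CO2; viability by CellTiter-Glo luminescence, normalized to controls.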

Row | Structure (SMILES) | cytotoxicity at 10 µM
1 | CCn1ccnc1CN1CCCC(CO)(Cc2cccc(OC)c2)C1 (stereo unspecified) | 3.25%
2 | O=c1[nH]cnc2[nH]c(N3CCCCC3)nc12 | 3.03%
3 | F[C@@H]1CN(Cc2ccccc2)C[C@@H]1OCc1nc2cnccc2[nH]1 | -0.966%
4 | c1ccc(O[C@H]2COCCN(Cc3cccc4c3OCO4)C2)cc1 | 3.53%
5 | Cc1n[nH]c2c1C(c1ccc(F)cc1)SCC(=O)N2 (stereo unspecified) | 2.06%
6 | CN1CC[C@H](N(Cc2ccccc2)CC2CC2)C[C@H](O)C1 | -1.47%
7 | Cc1ccc(C(=O)N2CC(=O)N(Cc3cccs3)CC(O)C2)cc1 (stereo unspecified) | -5.46%
8 | O=C(Cn1ccc2ccccc21)NC[C@@H]1CCCN2CCCC[C@H]12 | -4.16%
9 | COCC(=O)N1CCC(c2ccc(OC)cc2)C1 (stereo unspecified) | 1.81%
10 | Cc1nc(OCC(=O)N2CCCC2)cc(-n2cccn2)n1 | 3.99%
11 | Cn1cc(CN2CCc3c(c(COCC#N)nn3C)C2)cn1 | -2.45%
12 | CN(C)Cc1nn(C)c2c1CN(C(=O)c1cccc(C#N)c1)C2 | 7.38%
13 | O=C(c1ccnnc1)N1C[C@H]2CCC[C@@H](OCc3cccnc3)[C@@H]2C1 | 5.19%
14 | O=C(C1CCOCC1)N1CCO[C@@H]2[C@@H](OCc3ccncc3)CC[C@@H]21 | 8.5%
15 | COCC1COCCC12CCN(C(=O)CC1Cc3ccccc3C1)CC2 (stereo unspecified) | 4.03%
16 | COCC1CN(C(=O)C2=CCCC2)Cc2cnn(CC3CC3)c21 (stereo unspecified) | 9.61%
17 | CC(C)CCNC(=O)c1c(-n2cnnn2)sc2c1CCCC2 | 8.79%
18 | CNC(=O)[C@H]1C[C@@H]2CN(S(=O)(=O)c3ccccc3)C[C@@H]2N1C(C)=O | -10.4%
19 | Cc1ccc2c(cnn2CCC(=O)NCc2csc(C)n2)c1 | 1.14%
20 | CCn1nc(C)c(C(=O)Nc2ccc3c(c2)C(C)(C)C(=O)N3C)c1C | 6.42%
21 | CCOc1ccccc1Nc1nc2c(C)nn(C)c2c(=O)n1C | -7.53%
22 | O=C(NCCc1cc2nc(-c3ccncc3)ccn2n1)C1CC1 | 5.82%
23 | CN1CCC(Cc2cccc(-c3cc(F)ccc3C(=O)O)n2)CC1 | -3.22%

Row | Structure (SMILES) | cytotoxicity at 10 µM
24 | CC(C)N1CCC(Cc2cc(-c3cccc(C(=O)O)c3)ncn2)CC1 | -8.99%
25 | CC(C)C(=O)N1CCC(Cc2nccnc2Nc2ccccn2)CC1 | -7.08%
26 | Cc1c[nH]nc1C1CCCN(C(=O)c2c(C)noc2C)C1 (stereo unspecified) | -3.53%
27 | Cn1ccc(C(=O)N2CCC(Cc3cccc4ncccc34)C2)n1 (stereo unspecified) | -4.83%
28 | Cc1cc(Br)cnc1N(C)CC1CCOC1 (stereo unspecified) | 4.99%
29 | Cc1csc(N2CCCN(C(=O)c3nccnc3N)CC2)n1 | -2.42%
30 | COc1ccc(Br)cc1Cn1nc(C(N)=O)ccc1=O | 8.09%
31 | CC(C)N(CC(C)(C)O)C(=O)NC1CC1 | 5.73%
32 | Cn1cc(C2(C)CN(C(=O)COc3ccccc3F)CCO2)cn1 (stereo unspecified) | 0.814%
33 | CNC(=O)c1ccc(NC(=O)NC(C)CCc2cccn2C)c(C)c1 (stereo unspecified) | 3.75%
34 | Cc1nnc(C2Cc3ccccc3CN2Cc2nc(C3CC3)no2)o1 (stereo unspecified) | -13.1%
35 | CCCC(=O)NC1CCCN(C(=O)c2ccc(C)nc2)C1 (stereo unspecified) | 17.5%
36 | COC(=O)c1sc2cccc(F)c2c1CNC(=O)C1CCOC1 (stereo unspecified) | 8.97%
37 | Cc1cc(N2CCc3c(ncn3C3CC3)C2)nc(N)n1 | -5.44%
38 | Cc1nc(C)c(CCNC(=O)NC2CC(=O)N(C(C)(C)C)C2)s1 (stereo unspecified) | -1.08%
39 | CN1CCC(CCNC(=O)N2CCN(Cc3ccon3)CC2)CC1 | -6.49%
40 | Cc1n[nH]c(C2CN(CC(=O)NCCC3=CCCCC3)CCO2)n1 (stereo unspecified) | 12.9%
41 | CCSc1ccc(C(=O)N2CCCC2C(=O)N2CCOCC2)cn1 (stereo unspecified) | -6.98%
42 | CC(C)(C)c1cc(NC(=O)CN2CCCC(Cn3cncn3)C2)on1 (stereo unspecified) | 3.69%
43 | CN(CCCc1n[nH]c(N)c1C#N)C(=O)NC1CC1 | 5.85%
44 | NC(=O)NC(=O)CCN1C(=O)CC(Cc2ccc(F)cc2)C1=O (stereo unspecified) | -0.327%
45 | COc1cc(-n2cccc2)c(Cl)cc1C(=O)NS(C)(=O)=O | 0.872%
46 | CC(NC(=O)N1CCN(c2ncccn2)CC1)c1ccc(C#N)cc1 (stereo unspecified) | -2.81%

Row | Structure (SMILES) | cytotoxicity at 10 µM
47 | CC(C)C(O)CCNC(=O)Nc1cc(F)ccc1-n1cccn1 (stereo unspecified) | -3.86%
48 | Cc1[nH]c2ccccc2c1CCNC(=O)N1CCC2(C1)OCCO2 | 1.12%
49 | Cc1noc(CN2CCN(CC(C)O)CC2)n1 (stereo unspecified) | -10%
50 | CC(CNC(=O)c1cccnc1Oc1cccnc1)N(C)C (stereo unspecified) | -14%
51 | Cc1ccc(-c2nc(CN3CCOC(Cn4cccn4)C3)cs2)o1 (stereo unspecified) | -8.86%
52 | CN(Cc1cccs1)C(=O)CN1CCCC1Cn1cncn1 (stereo unspecified) | -15.6%
53 | NC(=O)C1CCN(C(=O)Cn2nc(-c3ccccc3)oc2=O)C1 (stereo unspecified) | -13%
54 | CC(C)C1CN(C(=O)c2nccnc2N)CCS1 (stereo unspecified) | -8.54%
55 | Cc1nn(C)c(N2CCOCC2)c1CNC(C)c1cccnc1 (stereo unspecified) | -13.6%
56 | CN(C)CCO[C@H]1CN(C(=O)c2ccc(C#N)cc2)[C@@H]2COC[C@H]12 | 0.929%
57 | CNCC(=O)Nc1cccc(-c2cnc(NCCO)nc2)c1 | -6.94%
58 | C[C@H]1CCCCN1CCCNc1nccc(-c2c[nH][nH]c2=O)n1 | -6.91%
59 | O=C1CN(CC2CC2)Cc2nc(NCCc3ccccn3)sc21 | -12.3%
60 | O=C(Nc1ccc(-c2cnc(NCCO)nc2)cc1)[C@@H]1CCCCN1 | -5.08%
61 | CSCc1noc(CN2CC3(CCCC3)CC2=O)n1 | 4.29%
62 | O=c1[nH]c(-c2cccnc2)nc2c1CCN(S(=O)(=O)N1CCCC1)C2 | 0.384%
63 | Cc1ccc(CSc2nc(N)cc(NCCS(=O)(=O)N(C)C)n2)cc1 | 0.479%
64 | CC(c1ccc(-c2cnc(N)nc2)cc1)N1CCOCC1 (stereo unspecified) | 1.97%
65 | O=C(c1scc2c1OCCO2)N1CCC(Cc2cccc(CO)c2)C1 (stereo unspecified) | 6.01%
66 | O=C(O)c1cccc(CC2CCN(c3ncc(F)cn3)CC2)c1 | -108%
67 | CCC(=O)c1ccc(OCC(=O)NC(C)c2ncnn2CC)cc1 (stereo unspecified) | 1.9%
68 | CN1C(=O)c2ccc(C(=O)N(Cc3cnn(C)c3)C3CC3)cc2C1=O | 5.68%
69 | CCC(CC)Cn1ncc(N2CCOCC2)cc1=O | -3.46%

Row | Structure (SMILES) | cytotoxicity at 10 µM
70 | Cc1ncsc1CCC(=O)NCc1csc(N(C)C)n1 | 1.31%
71 | Nc1cc(N2CCCC(COc3ccc(F)cc3)C2)ncn1 (stereo unspecified) | -0.106%
72 | COc1ccc(Cl)cc1S(=O)(=O)N(C)CC(N)=O | 7.82%
73 | N#Cc1cccnc1N1CCCC(CO)(CCOc2ccccc2)C1 (stereo unspecified) | 3.04%
74 | Cc1noc(CN2CC(=O)N(C)c3ccccc3C2=O)n1 | -5.03%
75 | CC1CCN(S(=O)(=O)NCC2CCOc3ccccc3C2)CC1 (stereo unspecified) | -1.25%
76 | COCCN(C)C[C@@H]1CN(C(=O)c2cccc(C(F)(F)F)c2)C[C@@H]1CO | -17.5%
77 | COCCn1ccnc1C1CCCN(C(=O)CSCC2CC2)C1 (stereo unspecified) | -14.6%
78 | N#Cc1c(SCCN2CCCCC2)sc2c(O)cc(O)nc12 | -13.1%
79 | CCn1cnnc1C1CCN(C(=O)c2cc(OC)ccc2OC)CC1 | -4.2%
80 | CNC(=O)COc1ccc(CNc2cncc(-n3cccn3)n2)cc1 | -0.906%
81 | CC(C)c1cc(NC(=O)CN2CCCC2Cn2cncn2)on1 (stereo unspecified) | -4.05%
82 | CN(Cc1cccc(F)c1)Cc1nc2c(cnn2C)c(=O)[nH]1 | -2.8%
83 | CCOc1ccnc(N2CCN(C(=O)c3ccoc3)CC2)n1 | -6.1%
84 | COc1c(C2CCCN2CC(=O)Nc2cc(C)nn2C)c(C)nn1C (stereo unspecified) | 3.72%
85 | O=C(N1CCCC(n2cncn2)C1)C1(c2cccc(F)c2)CC1 (stereo unspecified) | -2.91%
86 | O=C(NCC1CC1)Nc1ccc(OCC(F)(F)F)nc1 | -2.4%
87 | COc1cccc2cc(CNC(=O)N3CCS(=O)(=O)CC3)oc12 | -19.3%
88 | O=C(COc1ccccc1)NCCNC(=O)c1scnc1Cl | -4.83%
89 | Cc1ccccc1CCNC(=O)CN1CCCC(Cn2cncn2)C1 (stereo unspecified) | -5.04%
90 | Cc1cc(CN(C)C(=O)c2ccc(F)c(C(F)(F)F)c2)no1 | -10%
91 | CC(C)C(C)NC(=O)c1cc(Br)c2c(c1)OCCO2 (stereo unspecified) | -9.89%
92 | Cc1ccccc1OCCN1CCCC(c2cc(C(N)=O)[nH]n2)C1 (stereo unspecified) | -14.3%

Row | Structure (SMILES) | cytotoxicity at 10 µM
93 | Cc1nc(C2CCCN(C(=O)c3cc(Cl)c4c(c3)OCO4)C2)no1 (stereo unspecified) | -2.09%
94 | Cc1cnn(CC2CCCCN2C(=O)c2csc(C)n2)c1 (stereo unspecified) | -1.16%
95 | O=C(C1CCOCC1)N1C[C@H]2CCC[C@@]2(COc2cccnc2)C1 | -1.18%
96 | O=C(c1ccccn1)N1CCC2(CC1)COC(COCC1CC1)C2 (stereo unspecified) | 5.14%
97 | COCc1nn(C(C)C)c2c1CCN(Cc1cccs1)C2 | -9.55%
98 | CN1CC(=O)N(c2cccc(F)c2)CC12CCN(Cc1ccsc1)C2 (stereo unspecified) | 4.93%
99 | CC(C)CS(=O)(=O)N1CCC2(CN(c3ccsc3)C(=O)CN2C)C1 (stereo unspecified) | 6.88%
100 | Cc1cccc(CN2CCc3nnc(Cn4cccc4)n3CC2)n1 | 1.7%
101 | Cc1occc1C(=O)N1CCCC2(CCN(CCN3CCCC3)C2=O)C1 (stereo unspecified) | -9.18%
102 | CN(C)C(C)(C)CNCc1cn(C)nc1-c1cccnc1 | 11.8%
103 | CN(C)C[C@]12COC[C@H]1CN(C(=O)Cc1ccc3c(c1)OCO3)C2 | -9.94%
104 | c1ccc(CN2CCc3c(COCC4CC4)cncc3C2)nc1 | 2.41%
105 | Cn1ccnc1CN1CCC2(CC1)Cc1ccccc1CNC2=O | -1.6%
106 | CN(C)c1ncc2c(n1)C1(CCN(Cc3ccccc3F)C1)COC2 (stereo unspecified) | 10.6%
107 | O=C([C@@H]1CCO[C@@H]2CCN(Cc3cccs3)C[C@H]21)N1CCCCO1 | 5.77%
108 | O=C(NC[C@]12COC[C@H]1CN(Cc1nccs1)C2)c1ccccc1 | -11.8%
109 | CC(C)c1nn(C)cc1CNCc1ccnc(N(C)C)c1 | -0.431%
110 | Cc1ccc2c(n1)N(C)CCN(C(=O)NC(C)C)C2 | -3.38%
111 | CCCn1nccc1NC(=O)CN1CCc2cnc(CC)nc2C1 | 2.31%
